These results are taken from publication PMC3755622 (Archives of biochemistry and biophysics, 2013).

Structures are written as SMILES.

What all share (type): biochemical, Prunus dulcis
The test system of assay [1] is sweet almond β-glucosidase. In words: KM as Ki from inhibition of pNPG hydrolysis at […] nm. As to conditions: pH 6.3, 0.01 M MES, 0.01 M NaCl, 4.6% v/v DMSO, 25°C; kcat calculated from kcat/KM and KM.
Assay [2] concerns the target sweet almond β-glucosidase. In words: inhibition of pNPG hydrolysis, p-nitrophenolate at […] nm. As to conditions: pNPG about 0.1 mM, pH 6.3, 25°C; not detectably hydrolysed.
Assay [3] concerns sweet almond β-glucosidase. In words: p-nitrophenolate absorbance at […] nm. As to conditions: pH 6.3, 0.01 M MES, 0.01 M NaCl, 4.6% v/v DMSO, 25°C.
Assay [4] relates to sweet almond β-glucosidase. The assay can be described thus: initial velocity, stopped assay, glucose by hexokinase / G6PDH. As to conditions: pH 6.3, 0.01 M MES, 0.01 M NaCl, 4.6% v/v DMSO, 25°C, H2O. The essentials:
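Chromatographically purified almond enzyme (65 kD), diluted from stock in 0.01 M MES/0.01 M NaCl pH 6.3, added to about 2 μg/mL to start the reaction at 25.0 °C. Thioglucoside substrate came from DMSO stock. Aliquots were withdrawn and glucose measured by coupled yeast hexokinase/L. mesenteroides G6PDH (10 mM ATP, 5 mM MgSO4, 1 mM NAD+, pH 7.5), reading NADH at 340 nm. Km came from non-linear Michaelis-Menten fit.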

For `OC[C@H]1O[C@@H](Sc2nc3ccccc3o2)[C@H](O)[C@@H](O)[C@@H]1O` [GlcSBox, 2-benzoxazolyl 1-thio β-D-glucopyranoside], in assay [1], the Km was 2700 µM.

Turning to `OC[C@H]1O[C@@H](SC2=NCCS2)[C@H](O)[C@@H](O)[C@@H]1O` [GlcSTaz, 2-thiazolinyl1-thio-β-D-glucopyranoside], in assay [2], the Ki came out at 8.7 mM.

Consider `O=[N+]([O-])c1ccc(O[C@@H]2O[C@H](CO)[C@@H](O)[C@H](O)[C@H]2O)cc1` [pNPG, p-nitrophenyl β-D-glucopyranoside], for which, in assay [3], the Michaelis-Menten constant (Km) stood at 2500 µM.

Consider `OC[C@H]1O[C@@H](Sc2nc3ccccc3[nH]2)[C@H](O)[C@@H](O)[C@@H]1O` [GlcSBiz, 2'-benzimidazolyl 1-thio-β-D-glucopyranoside], for which, in assay [4], the Km was determined as 2500 µM.

As to `Cn1c(S[C@@H]2O[C@H](CO)[C@@H](O)[C@H](O)[C@H]2O)nc2ccccc21` [GlcS(N-Me)Biz, 1'-methylbenzimidazol-2'-yl 1-thio-β-D-glucopyranoside], the Km in assay [1] is 47000 µM.

Broadly, the Km is the substrate concentration at which the rate is half of its maximum. The Ki is the equilibrium dissociation constant of an inhibitor or competing ligand from its target. A high value points to a looser hold on the target.
